Measurements reported in ChEMBL document CHEMBL1132598, “Synthesis, corticotropin-releasing factor receptor binding affinity, and pharmacokinetic properties of triazolo-, imidazo-, and pyrrolopyrimidines and -pyridines” (J Med Chem, 1999).

tested on: not listed separately; assay: Oral bioavailability in rat (dose 1 mg/kg); assay type: ADME, organism-based; settings: in vivo
In short: (§1)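 Rats were given a single 1 mg/kg oral dose, as a 0.25% methylcellulose suspension or as a solution in EtOH/PG (20:80). Animals were sacrificed at 30 min and 1, 2, 4, 8 and 16 h, with blood collected into EDTA. Plasma was separated by centrifugation and extracted liquid–liquid. Analysis was by LC/MS/MS. Each value is a single determination or the average of two.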

Structure (SMILES)	bioavailability [%]
CCC(CCOC)Nc1nc(C)nc2c1ncn2-c1ccc(C(C)C)cc1Br (stereo unspecified)	7

biological target: T1, Corticotropin-releasing factor receptor 1 (Homo sapiens, UniProt P34998); assay: Binding affinity to recombinant human Corticotropin releasing factor receptor 1 (hCRF1) expressed in 293EBNA cells; assay type: cell-based; settings: not given
T1 sequence (P34998 whole entry): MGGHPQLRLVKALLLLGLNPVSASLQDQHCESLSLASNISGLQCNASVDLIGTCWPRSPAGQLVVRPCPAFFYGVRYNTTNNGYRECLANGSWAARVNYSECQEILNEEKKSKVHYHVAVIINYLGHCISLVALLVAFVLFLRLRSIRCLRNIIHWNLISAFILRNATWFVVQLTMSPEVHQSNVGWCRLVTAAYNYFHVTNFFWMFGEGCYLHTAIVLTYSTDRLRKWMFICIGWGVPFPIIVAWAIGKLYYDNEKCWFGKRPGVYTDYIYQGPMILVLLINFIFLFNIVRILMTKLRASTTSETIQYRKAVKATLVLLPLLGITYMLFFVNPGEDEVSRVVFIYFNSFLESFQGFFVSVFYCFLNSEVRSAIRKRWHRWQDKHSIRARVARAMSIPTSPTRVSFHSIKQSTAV

Structure (SMILES)	Ki [nM]
CCCCN(CC)c1nc(C)nc2c1nc(C)n2-c1c(Cl)cc(OC)cc1OC	3.5
CCC(CC)Oc1nc(C)nc2c1ncn2-c1ccc(C(C)C)cc1Br	3.5
CCN(CC)c1nc(C)nc2c1ncn2-c1ccc(C(C)C)cc1Br	12.4
COCCNc1nc(C)nc2c1nnn2-c1ccc(C(C)C)cc1Br	242
COCCNc1nc(C)nc2c1ncn2-c1ccc(C(C)C)cc1Br	210
CCCC(C)Nc1nc(C)nc2c1nnn2-c1c(C)cc(C)cc1C (stereo unspecified)	7.1
CCCC(CC)Nc1nc(C)nc2c1ncn2-c1ccc(C(C)C)cc1Br (stereo unspecified)	4.4
Cc1cc(C)c(-n2c(C)c(C)c3c(N4CCOCC4)nc(C)nc32)c(C)c1	201
CCC(COC)Nc1nc(C)nc2c1nnn2-c1ccc(C(C)C)cc1Br (stereo in doubt; 4y)	7.5
CCCC(CCC)Nc1nc(C)nc2c1nnn2-c1c(C)cc(C)cc1C	4
CCC(CC)Nc1nc(C)nc2c1nnn2-c1ccc(C(C)C)cc1Br	5.2
CCCCC(CC)Oc1nc(C)nc2c1nnn2-c1ccc(C(C)C)cc1Br (stereo unspecified)	1.5
CCCCN(CC)c1nc(C)nc2c1nnn2-c1ccc(N(C)C)cc1C(F)(F)F	15.4
CCCC(CN(C)C)Nc1nc(C)nc2c1nnn2-c1ccc(C(C)C)cc1Br (stereo unspecified)	38.7
CCCCN(CC)c1nc(C)nc2c1nnn2-c1ccc(C(C)=O)cc1Br	33.7
COCCN(CCOC)c1nc(C)nc2c1ncn2-c1ccc(C(C)C)cc1Br	5.9
CCCCN(CC)c1nc(C)nc2c1nnn2-c1ccc(Br)cc1Br	20.4
CCCCN(CC)c1nc(C)nc2c1nnn2-c1c(C)cc(C)cc1C	27.5
CCCCN(CC)c1nc(C)nc2c1ncn2-c1c(C)cc(C)cc1C	25
CCCCN(CC)c1nc(C)nc2c1nc(C(F)(F)F)n2-c1ccc(C(C)C)cc1Br	1.4
CCCCC(CC)Nc1nc(C)nc2c1nnn2-c1ccc(C(C)C)cc1Br (stereo unspecified)	3.1
COCCN(CCOC)c1nc(C)nc2c1nnn2-c1ccc(OC(F)(F)F)cc1Br	33.2
CCC(CC)Nc1nc(C)nc2c1nnn2-c1c(C)cc(C)cc1C	5.7
CCCC(Nc1nc(C)nc2c1nnn2-c1ccc(C(C)C)cc1Br)C(=O)N(C)C (stereo unspecified)	235
CCCCN(CC)c1nc(C)nc2c1nnn2-c1ccc(SC)cc1Br	10.6

Structure (SMILES)	Ki [nM]
COCCN(CCOC)c1ncnc2c1nnn2-c1ccc(C(C)C)cc1Br	203
CCCCN(CCCC)c1nc(C)nc2c1nnn2-c1ccc(C(C)C)cc1Br	32.5
CCCCN(CC)c1nc(C)nc2c1nnn2-c1ccc(S(C)(=O)=O)cc1Br	100
CCCCN(CC)c1nc(C)nc2c1nnn2-c1c(Br)cc(OC)cc1OC	3
COCCCNc1nc(C)nc2c1nnn2-c1ccc(C(C)C)cc1Br	291
CCC(COC)Nc1nc(C)nc2c1nnn2-c1c(C)cc(C)cc1C (stereo unspecified)	59.4
COCC(C)(C)Nc1nc(C)nc2c1nnn2-c1ccc(C(C)C)cc1Br	195
CCCCNc1nc(C)nc2c1nnn2-c1ccc(C(C)C)cc1Br	69.6
COCCN(CCOC)c1nc(C)nc2c1c(C)c(C)n2-c1c(C)cc(C)cc1C	7.1
CCOCC(COCC)Oc1nc(C)nc2c1nnn2-c1ccc(C(C)C)cc1Br	39.7
CCCCN(CC)c1nc(C)nc2c1nnn2-c1c(Cl)cc(OC)cc1OC	4.4
CCC(Nc1nc(C)nc2c1nnn2-c1ccc(C(C)C)cc1Br)C(=O)OC (stereo unspecified)	19.4
COCCN(CCOC)c1nc(C)nc2c1ncn2-c1c(Br)cc(OC)cc1OC	31.3
COCCN(CCOC)c1nc(C)nc2c1nc(C)n2-c1ccc(C(C)C)cc1Br	6.7
COCCN(CCOC)c1nc(C)nc2c1nnn2-c1ccc(C(C)C)cc1	3920
CCCCc1nc2c(N(CC)CCCC)nc(C)nc2n1-c1c(Cl)cc(OC)cc1OC	22
CCCCN(CC)c1nc(C)nc2c1c(C)c(C)n2-c1c(C)cc(C)cc1C [ANTALARMIN]	0.84
COCC(COC)Nc1nc(C)nc2c1nnn2-c1ccc(C(C)C)cc1Br	10.3
CCCCN(CC)c1nc(C)nc2c1c(C)cn2-c1c(C)cc(C)cc1C [CP-154526]	1.61
CCN(c1nc(C)nc2c1nnn2-c1ccc(C(C)C)cc1Br)C(COC)COC	123
COCCN(CCO)c1nc(C)nc2c1nnn2-c1ccc(C(C)C)cc1Br	64
CCCCN(CC)c1cc(C)nc2c1nc(C)n2-c1ccc(C(C)C)cc1Br	3.9
CCC(CCOC)Nc1nc(C)nc2c1ncn2-c1ccc(C(C)C)cc1Br (stereo unspecified)	8
CCCCC(CC)Nc1nc(C)nc2c1ncn2-c1ccc(C(C)C)cc1Br (stereo unspecified)	5.1
CCC(CC)Oc1nc(C)nc2c1nnn2-c1ccc(C(C)C)cc1Br	1.9

Structure (SMILES)	Ki [nM]
COCC(Cc1ccccc1)Nc1nc(C)nc2c1nnn2-c1c(C)cc(C)cc1C (stereo unspecified)	27.7
CCN(CCOC)c1nc(C)nc2c1nnn2-c1c(C)cc(C)cc1C	20.7
COCCN(CCOC)c1nc(C)nc2c1nnn2-c1c(C)cc(C)nc1C	416
CCCCN(CCCC)c1nc(C)nc2c1ncn2-c1ccc(C(C)C)cc1Br	6.1
CCCC(CC)Nc1nc(C)nc2c1nnn2-c1ccc(C(C)C)cc1Br (stereo unspecified)	2.8
CCCCC(CCCC)Nc1nc(C)nc2c1nnn2-c1ccc(C(C)C)cc1Br	4.5
CCCCC(CC)Oc1nc(C)nc2c1ncn2-c1ccc(C(C)C)cc1Br (stereo unspecified)	2.9
COCC(COC)N(C)c1nc(C)nc2c1nnn2-c1ccc(C(C)C)cc1Br	21.3
COCCN(CCOC)c1cc(C)nc2c1nnn2-c1ccc(C(C)C)cc1SC	4.7
COCCN(CCOC)c1cc(C)nc2c1nc(C)n2-c1ccc(C(C)C)cc1Br	9.8
COCCN(CC1CC1)c1nc(C)nc2c1nnn2-c1ccc(C(C)C)cc1Br	4.6
COCCN(CCOC)c1cc(C)nc2c1nnn2-c1ccc(C(C)C)cc1S(C)(=O)=O	476
COCCN(CCOC)c1nc(C)nc2c1nnn2-c1ccc(C(C)C)cc1SC	15.3
Cc1nc(NC2CCCC2)c2nnn(-c3ccc(C(C)C)cc3Br)c2n1	120
COCCN(CCOC)c1nc(C)nc2c1ncn2-c1c(C)cc(C)cc1C	20.7
CCC(CO)Nc1nc(C)nc2c1nnn2-c1ccc(C(C)C)cc1Br (stereo unspecified)	25.3
Cc1nc(N(CCO)CCO)c2nnn(-c3ccc(C(C)C)cc3Br)c2n1	3460
CCN(CCOC)c1nc(C)nc2c1nnn2-c1ccc(C(C)C)cc1Br	10.5
CCCCN(CC)c1cc(C)nc2c1nnn2-c1ccc(C(C)C)cc1SC	2.2
COCCN(CCOC)c1nc(C)nc2c1nnn2-c1c(C)cc(C)cc1C	24.1
CCCCN(CC)c1nc(C)nc2c1ncn2-c1c(Cl)cc(OC)cc1OC	5.2
COCC(COC)Oc1nc(C)nc2c1nnn2-c1ccc(C(C)C)cc1Br	7.1
CCCCN(CC)c1nc(C)nc2c1ncn2-c1ccc(C(C)C)cc1Br	4.3
COCC(Cc1ccccc1)Nc1nc(C)nc2c1nnn2-c1ccc(C(C)C)cc1Br (stereo unspecified)	36.7
COCCN(CCOC)c1cc(C)nc2c1nnn2-c1ccc(C(C)C)cc1Br	4.7

Structure (SMILES)	Ki [nM]
CCC(COC)Nc1nc(C)nc2c1nnn2-c1ccc(C(C)C)cc1Br (stereo in doubt; 4z)	9.4
COCCN(CCOC)c1nc(C)nc2c1nnn2-c1ccc(N(C)C)cc1Br	10.5
C=CCN(CCOC)c1nc(C)nc2c1nnn2-c1ccc(C(C)C)cc1Br	4.3
CCCC(CCC)Nc1nc(C)nc2c1ncn2-c1ccc(C(C)C)cc1Br	3.6
CCCCN(CC)c1nc(C)nc2c1ncn2-c1c(Br)cc(OC)cc1OC	3.5
CCCC(CCC)Nc1nc(C)nc2c1nnn2-c1ccc(Br)cc1Br	0.8
COCCN(CCOC)c1nc(C)nc2c1nnn2-c1ccc(N(C)C)cc1C(F)(F)F	23.5
CCCCN(CC)c1ncnc2c1nnn2-c1ccc(C(C)C)cc1Br	287
COCCN(CCOC)c1nc(C)nc2c1nnn2-c1c(Cl)cc(OC)cc1OC	21
Cc1nc(N2CCCC2)c2nnn(-c3ccc(C(C)C)cc3Br)c2n1	194
COCCN(CCOC)c1nc(C)nc2c1nnn2-c1c(Br)cc(OC)cc1OC	28.3
CCN(CCOC)c1nc(C)nc2c1ncn2-c1ccc(C(C)C)cc1Br	9.2
CCCCN(CC)c1nc(C)nc2c1nc(-c1ccccc1)n2-c1c(Cl)cc(OC)cc1OC	133
Cc1nc(N2CCCCC2)c2nnn(-c3ccc(C(C)C)cc3Br)c2n1	46
CCN(CC)c1nc(C)nc2c1nnn2-c1ccc(C(C)C)cc1Br	25.3
COCCCN(CCOC)c1nc(C)nc2c1nnn2-c1ccc(C(C)C)cc1Br	66.9
CCC(COC)N(C)c1nc(C)nc2c1nnn2-c1ccc(C(C)C)cc1Br (stereo unspecified)	11.2
COCCN(CCOC)c1nc(C)nc2c1nnn2-c1c(Br)cc(OC)cc1N(C)C	48.2
COCCN(CCOC)c1nc(C)nc2c1nnn2-c1ccc(Br)cc1Br	7.4
CCC(CO)Nc1nc(C)nc2c1c(C)c(C)n2-c1c(C)cc(C)cc1C (stereo unspecified)	27.3
COCCN(Cc1cccnc1)c1nc(C)nc2c1nnn2-c1ccc(C(C)C)cc1Br	48.5
CCCCNc1nc(C)nc2c1c(C)c(C)n2-c1c(C)cc(C)cc1C	29
CCCCC(CC)Nc1nc(C)nc2c1nnn2-c1c(C)cc(C)cc1C (stereo unspecified)	7.6

tested on: Rattus norvegicus; assay: The Plasma area under the compound concentration -time curve was measured in rats after oral administration of 1 mg/kg dose; assay type: ADME, organism-based; parameters: dose 1 mg/kg, route oral; settings: in vivo; in short: as §1

Structure (SMILES)	AUC T [nM·h]
CCC(CCOC)Nc1nc(C)nc2c1ncn2-c1ccc(C(C)C)cc1Br (stereo unspecified)	30

tested on: not listed separately; assay: The Peak plasma concentration was measured in rats after oral administration of 1 mg/kg dose; assay type: ADME, organism-based; parameters: dose 1 mg/kg, route oral; settings: rat; in short: as §1

Structure (SMILES)	Cmax [nM]
CCC(CCOC)Nc1nc(C)nc2c1ncn2-c1ccc(C(C)C)cc1Br (stereo unspecified)	19.9
